Assay [1] concerns the target T1, chicken riboflavin binding protein (RfBP) (Gallus gallus, UniProt P02752).
T1 sequence (P02752 18-238): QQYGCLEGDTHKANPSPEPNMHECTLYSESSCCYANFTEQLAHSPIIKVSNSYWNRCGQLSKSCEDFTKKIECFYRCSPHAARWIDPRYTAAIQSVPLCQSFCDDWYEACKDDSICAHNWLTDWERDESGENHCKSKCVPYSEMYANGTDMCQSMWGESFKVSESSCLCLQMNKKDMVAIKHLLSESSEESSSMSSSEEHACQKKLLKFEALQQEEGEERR
The assay is described as follows: Isothermal titration calorimetry. The conditions noted are these: ITC; for KD: KD = 1/KA.

Assay [2] concerns the target T2, RfBP (Gallus gallus, UniProt P02752).
T2 sequence (P02752 18-238): T1 sequence (P02752 18-238)
The assay is described as follows: SPR solution competition: inhibition of RfBP adsorption to RF. The class given is binding, chicken.

In assay [3] the target is T2, RfBP. Briefly: SPR direct binding of RfBP to ligand 1 immobilized on CM5 sensor chip. On the set-up: species or system chicken. Put shortly:
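Chicken RfBP was injected at 33.0 to 3.70 μM in HBS-EP buffer (pH 7.4) over a CM5 chip with an immobilized riboflavin-linker conjugate. Sensorgrams were fitted globally to a 1:1 Langmuir model to give kon and koff, and KD was derived from these kinetics. KD was also obtained by Scatchard analysis of bound RfBP against RfBP concentration.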

The target of assay [4] is RfBP. The conditions noted are these: fluorescence quenching, cited from earlier work.
Where [5] appears, read: PBS pH 7.4, 25°C, calculated estimate.
[6] abbreviates: PBS pH 7.4, 25°C, calculated estimate (Table 2).
[7] abbreviates: 0.1M NaAc pH 4.0, 25°C, calculated estimate.
Where [8] appears, read: 0.1M Phosphate pH 7.4, 25°C, calculated estimate.
Where [9] appears, read: 0.1M Tris pH 9.0, 25°C, calculated estimate.

pKd: −log10 of the molar value. Like-named read-outs stand apart in the source and are kept apart here.

These results are taken from PMC3114641 (ACS medicinal chemistry letters, 2011).

Broadly, the pKd is the Kd on a negative log10 scale, so that one unit is a factor of ten. In general, koff refers to the first-order rate constant of dissociation. A higher koff goes with a short-lived complex. What is called kon is the rate constant with which the complex forms. A low value points to slow association.

For `OCCN1CCN(CCCN2c3ccccc3Sc3ccc(Cl)cc32)CC1` [Perphenazine, perphenazine], the “binding affinity towards the RfBP” value in assay [1] was “no binding affinity”. Moreover, in assay [1] (PBS pH 7.4, 25°C), the KD entry was “No Binding Observed”.

With `CN(C)CCCN1c2ccccc2Sc2ccc(Cl)cc21` [Chlorpromazine, chlorpromazine], the “binding affinity towards the RfBP” value in assay [1] is recorded as “no binding affinity”. Further, in assay [1] (PBS pH 7.4, 25°C), the KD result is on record as “No Binding Observed”.

For `Cc1cc2nc3c(=O)[nH]c(=O)nc-3n(C)c2cc1C` [Lumiflavin, lumiflavin], in assay [1] (PBS pH 7.4, 25°C), the “n (binding stoichiometry)” value was determined as 1.08 ±0.07 and the ΔH is -11.5 ± 1.72 kcal/mol. Also, the ΔG in assay [1] (setting [5]) was -9.85 kcal/mol. In addition, in assay [1] (setting [6]), the ΔS was −0.02 kJ mol^−1 K^−1.

For `Cc1cc2nc3c(=O)n(CC(=O)NCCCN)c(=O)nc-3n(C[C@H](O)[C@H](O)[C@H](O)CO)c2cc1C` [compound 1], on RfBP [2] (RfBP 11.1 µM, ligand concentrations above ~500 µM), the “inhibition of RfBP adsorption to the surface” value was “approximately 90%”. Further, at RfBP [3], the negative-log Kd (pKd) is 4.84, the koff was found to be 0.00149 s⁻¹ and the association rate constant (kon) came to 103 M⁻¹ s⁻¹.

For the molecule `Cc1cc2nc3c(=O)[nH]c(=O)nc-3n(C[C@H](O)[C@H](O)[C@H](O)CO)c2cc1C` [RF, riboflavin], the figures for the negative logarithm of the Kd (pKd) on RfBP [4] (0.01M phosphate buffer) and on RfBP [4] (0.1 M phosphate buffer) were 8.89 and 8.70, respectively. The “inhibitory activity, fold more potent than N(3) derivative 1” value at RfBP [2] (SPR Ki comparison) is “approximately 7 fold”. For the same molecule, the “n (binding stoichiometry)” value in assay [1] (0.1M NaAc pH 4.0, 25°C) was 0.70±0.04; in assay [1] (0.1M Phosphate pH 7.4, 25°C), 0.81±0.03; in assay [1] (0.1M Tris pH 9.0, 25°C), 0.82±0.03; in assay [1] (PBS pH 7.4, 25°C), 0.78±0.02. The ΔH is -24.07 ± 2.49 kcal/mol in assay [1] (0.1M NaAc pH 4.0, 25°C); -19.6 ± 1.36 kcal/mol in assay [1] (0.1M Phosphate pH 7.4, 25°C); -23.7 ± 2.15 kcal/mol in assay [1] (0.1M Tris pH 9.0, 25°C); -21.8 ± 1.36 kcal/mol in assay [1] (PBS pH 7.4, 25°C). For the same molecule, the ΔG in assay [1] (setting [7]) was -9.99 kcal/mol; in assay [1] (setting [8]), -11.1 kcal/mol; in assay [1] (setting [9]), -10.2 kcal/mol; in assay [1] (setting [5]), -11.4 kcal/mol. Further, the ΔS in assay [1] (setting [7]) was -0.0478 kcal/mol; in assay [1] (setting [8]), -0.0287 kcal/mol; in assay [1] (setting [9]), -0.0454 kcal/mol; in assay [1] (PBS pH 7.4, 25°C, calculated estimate (Table 1)), -0.0359 kcal/mol; in assay [1] (setting [6]) it was −0.15 kJ mol^−1 K^−1.
